One block for each compound: values may come before it. The star is where a group is joined. K(dnp) = lysine 2,4-dinitrophenyl (Nε-2,4-dinitrophenyl-lysine); Mca = COc1ccc2c(CC(=O)*)cc(=O)oc2c1
Experiments:
[1] = biological target: T1, Sm20S β5 subunit (Schistosoma mansoni, UniProt A0A5K4F079); experiment: Dose-response assay of purified Sm20S with Suc-LLVY-amc; assay type: biochemical; conditions: 500 nM inhibitor
T1 sequence (A0A5K4F079 63-264): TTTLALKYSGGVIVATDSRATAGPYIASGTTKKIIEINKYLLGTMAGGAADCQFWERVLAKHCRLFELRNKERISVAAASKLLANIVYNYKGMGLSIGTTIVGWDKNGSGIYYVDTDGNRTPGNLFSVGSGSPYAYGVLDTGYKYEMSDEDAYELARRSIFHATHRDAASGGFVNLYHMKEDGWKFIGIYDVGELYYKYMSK
Outline: (§1)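 Purified Sm20S was obtained from adult S. mansoni worms by ammonium sulfate precipitation, gel filtration and DEAE anion exchange. It was preincubated 15 min with test compound (20 μM to 9 nM, or 740 nM to 0.3 nM), then given 10 μM substrate: Suc-LLVY-amc (β5), Z-LLE-amc (β1) or Z-LRR-amc (β2). Maximum velocity over 8 sequential readings (RFU/sec) was normalized to 0.1% DMSO. Technical triplicates.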

[2] = biological target: T2, Sm20S β2 subunit (Schistosoma mansoni, UniProt G4VSW3); experiment: Dose-response assay of purified Sm20S with Z-LRR-amc; assay type: biochemical; conditions: read-out: inhibition of β2 subunit activity
T2 sequence (G4VSW3 39-281): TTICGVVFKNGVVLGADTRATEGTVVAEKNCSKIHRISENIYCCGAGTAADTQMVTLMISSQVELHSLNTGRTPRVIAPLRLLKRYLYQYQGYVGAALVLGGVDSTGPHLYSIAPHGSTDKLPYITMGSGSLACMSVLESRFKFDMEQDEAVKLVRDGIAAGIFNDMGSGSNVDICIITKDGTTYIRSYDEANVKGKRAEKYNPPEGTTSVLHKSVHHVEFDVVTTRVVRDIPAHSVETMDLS
T2 sequence (UPI0001A6248C 1-194 partner): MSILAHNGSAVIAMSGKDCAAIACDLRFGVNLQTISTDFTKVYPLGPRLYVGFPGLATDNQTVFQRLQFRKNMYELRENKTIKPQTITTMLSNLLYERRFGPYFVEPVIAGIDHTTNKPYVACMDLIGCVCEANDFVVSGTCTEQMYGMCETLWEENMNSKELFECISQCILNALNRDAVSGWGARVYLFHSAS
Outline: as §1

[3] = biological target: T3, Sm20S β1 subunit (Schistosoma mansoni, UniProt G4V926); experiment: Dose-response assay of purified Sm20S with Z-LLE-amc; assay type: biochemical
T3 sequence (G4V926 26-225): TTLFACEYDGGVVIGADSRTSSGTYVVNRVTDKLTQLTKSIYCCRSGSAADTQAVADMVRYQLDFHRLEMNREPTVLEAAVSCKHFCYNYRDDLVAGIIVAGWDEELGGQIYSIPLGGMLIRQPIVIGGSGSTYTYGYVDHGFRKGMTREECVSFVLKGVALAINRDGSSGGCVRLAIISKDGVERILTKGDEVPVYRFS
Outline: as §1

[4] = biological target: T3, Sm20S β1 subunit; experiment: Inhibition of single-step enriched Sm20S, β1 substrate; assay type: biochemical
Outline: (§2)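 Sm20S was single-step enriched: worm lysate in Tris/E-64 pH 7.5, ammonium sulfate precipitation at 30 and 60% saturation, then 100 kDa concentration. Assay buffer contained pepstatin, E-64 and AEBSF. Substrates were mca-VDQMDGW-K(dnp)-NH2 (β1), mca-FnKRR-K(dnp)-NH2 (β2) and FNKL-amc (β5), tested across test compound concentrations. Reads were at ex/em 320/400 (mca) or 340/460 (amc). Technical triplicates.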

[5] = biological target: T2, Sm20S β2 subunit; experiment: Inhibition of single-step enriched Sm20S, β2 substrate; assay type: biochemical
Outline: as §2

[6] = biological target: T1, Sm20S β5 subunit; experiment: Inhibition of single-step enriched Sm20S, β5 substrate; assay type: biochemical
Outline: as §2

[7] = test system: Sm20S β2; experiment: Sm20S pre-incubated with 10 μM inhibitor, assayed with mca-FnKRR-K; assay type: biochemical, Schistosoma mansoni; conditions: extended pre-incubation with 10 μM inhibitor
Outline: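 Sm20S was pre-incubated with test compound, then assayed with mca-FnKRR-K(dnp) and Z-LRR-amc. Fluorescence was read at 24°C: ex/em 320/400 nm (mca) and 360/460 nm (amc). Technical triplicates.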

[8] = test system: Sm20S β1; experiment: Inhibition of Sm20S hydrolysis of mca-VDQMDGW-K; assay type: biochemical, Schistosoma mansoni
[9] = test system: 20S proteasome of three Schistosoma species; experiment: Cross-species inhibition profile of schistosome lysates; assay type: biochemical, S. mansoni, S. haematobium, S. japonicum; conditions: lysates pre-incubated with 500 nM
Outline: (§3)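 Extracts of S. haematobium (0.625 μg/μL), S. japonicum and S. mansoni (1.25 μg/μL each) were enriched by ammonium sulfate precipitation. Proteasome amount was normalized by labelling with 2 μM Me4BodipyFL-Ahx3Leu3VS (37°C, 3 h) and in-gel fluorescence. Extracts were preincubated 1 h with test compound (0.125% DMSO vehicle), then mixed with an equal volume of 20 μM β1/β2 mca substrate or 40 μM Z-FNKL-amc. Buffer: 100 mM Tris pH 7.5, 50 μM E-64, 1 mM AEBSF, 2 μM pepstatin, 0.03% SDS. Triplicate wells at 24°C.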

[10] = test system: 20S proteasome β1 subunit of three Schistosoma species; experiment: Proteasome inhibition in three Schistosoma species, β1 substrate; assay type: biochemical, S. mansoni, S. haematobium, S. japonicum; conditions: 500 nM, single-step enriched 20S, across the three species
Outline: as §3

[11] = test system: 20S proteasome β2 subunit of three Schistosoma species; experiment: Proteasome inhibition in three Schistosoma species, β2 substrate; assay type: biochemical, S. mansoni, S. haematobium, S. japonicum
Outline: as §3

[12] = test system: 20S proteasome β5 subunit of three Schistosoma species; experiment: Proteasome inhibition in three Schistosoma species, β5 substrate; assay type: biochemical, S. mansoni, S. haematobium, S. japonicum
Outline: as §3

[13] = test system: Sm20S β1; experiment: Proteasome inhibition in enriched extract, β1 substrate, S. mansoni; assay type: biochemical; conditions: 1 μM
Outline: as §3

[14] = test system: Sh20S β1; experiment: Proteasome inhibition in enriched extract, β1 substrate, S. haematobium; assay type: biochemical; conditions: 1 μM
Outline: as §3

[15] = test system: Sj20S β1; experiment: Proteasome inhibition in enriched extract, β1 substrate, S. japonicum; assay type: biochemical; conditions: 1 μM
Outline: as §3

[16] = biological target: T1, Sm20S β5 subunit; experiment: Substrate hydrolysis by purified Sm20S, β5 substrates; assay type: biochemical
Outline: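 Purified Sm20S (10 nM) was incubated with 2-fold serial dilutions of Ac-FNKL-amc or Suc-LLVY-amc. Hydrolysis was monitored at 24°C (ex/em 360/460 nm) and activity was compared as a function of substrate concentration. Technical triplicates.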

[17] = test system: Sm20S β1; experiment: Substrate hydrolysis by purified Sm20S, β1 substrates; assay type: biochemical, Schistosoma mansoni; conditions: between 16 and 250 μM substrate
[18] = 500 nM, single-step enriched 20S, across the three species

inhibition of β5 subunit activity [1]: completely inactivated
inhibition at 0.5 µM [2]: ~35%
inhibition of β1 subunit activity ([3]; 500 nM inhibitor, Z-LLE-amc): completely inactivated
IC50 [4]: 49.84 ± 0.24 nM
IC50 using the β2 substrate ([5]; single-step enriched Sm20S, β2 substrate): did not inhibit
IC50 [6]: 18 ± 2.05 nM
Compound: CC(C)C[C@H](NC(=O)[C@H](Cc1ccccc1)NC(=O)c1cnccn1)B(O)O [BTZ, bortezomib]
effect on Sm20S β2 activity [7]: only partially inhibited
inhibition of mca-VDQMDGW-K(dnp) hydrolysis by Sm20S [8]: inhibited
cross-species subunit inhibition profile [9]: preferentially inhibited β1 and β5

inhibition of β5 subunit activity [1]: completely inhibited
inhibition at 0.5 µM [2]: ~40%
inhibition at 0.5 µM ([3]; read-out: inhibition of β1 subunit activity): ~40%
IC50 for the β1 subunit ([4]; single-step enriched Sm20S, β1 substrate): not inhibitory
IC50 [5]: 288 ± 90 nM
IC50 [6]: 2.5 ± 0.51 nM
Compound: CC(C)C[C@H](NC(=O)[C@H](CCc1ccccc1)NC(=O)CN1CCOCC1)C(=O)N[C@@H](Cc1ccccc1)C(=O)N[C@@H](CC(C)C)C(=O)[C@@]1(C)CO1 [CFZ, carfilzomib]
effect on Sm20S β2 activity [7]: inactivated
cross-species subunit inhibition profile [9]: inhibited β5 and β2 more than β1

Compound: C[C@@]12OC(=O)[C@]1([C@@H](O)[C@@H]1C=CCCC1)NC(=O)[C@@H]2CCCl [MZB, marizomib]
reduction of β1 activity [10]: 61 to 34%
reduction of β2 activity [11, 18]: 66 to 48%
reduction of β5 activity [12, 18]: complete inactivation

Compound: CCCCCC(=O)N[C@@H](Cc1c[nH]c2ccccc12)C(=O)N[C@@H](Cc1c[nH]c2ccccc12)C(=O)N[C@@H](Cc1ccccc1)C(=O)[C@@]1(C)CO1 [carmaphycin-17]
inhibition of β2 subunits ([11]; 1 μM, three species): ~ 60%
inhibition of β5 subunits ([12]; 1 μM, three species): complete inhibition
decrease of Sm20S β1 activity [13]: 20%
decrease of Sh20S β1 activity [14]: 20%
reduction of Sj20S β1 activity [15]: 47%

substrate concentration of maximal cleavage activity [16]: 25 µM
cleavage rate relative to Suc-LLVY-amc ([16]; 25 μM substrate): ~ four-fold
Compound: Ac-FNKL-amc

Compound: mca-VDQMDGW-K(dnp)-NH2 (Mca-VDQMDGW-{K(dnp)-NH2}) [VDQMD*GW]
cleavage efficiency relative to LLE-amc [17]: ~ 2 fold

Reference: paper PMC10888821 (bioRxiv, 2024)
